According to paper PMC3483362 (Journal of inorganic biochemistry, 2012):
Entries after “also recorded” stand apart in the source; their conditions may differ.

Columns and labels:
[1] = test system: human Jurkat-T acute lymphoblastic leukemia cells; experiment: Cytotoxicity by modified MTT-reduction method, 24 h; type: cell-based
[2] = biological target: human serum albumin (HSA) (Homo sapiens, UniProt P02768); experiment: HSA fluorescence quenching; type: binding; conditions: excitation 295 nm, HSA 10 µM, phosphate buffer pH 7.39; compared to cisplatin
Chain of human serum albumin (HSA) (P02768 25-609): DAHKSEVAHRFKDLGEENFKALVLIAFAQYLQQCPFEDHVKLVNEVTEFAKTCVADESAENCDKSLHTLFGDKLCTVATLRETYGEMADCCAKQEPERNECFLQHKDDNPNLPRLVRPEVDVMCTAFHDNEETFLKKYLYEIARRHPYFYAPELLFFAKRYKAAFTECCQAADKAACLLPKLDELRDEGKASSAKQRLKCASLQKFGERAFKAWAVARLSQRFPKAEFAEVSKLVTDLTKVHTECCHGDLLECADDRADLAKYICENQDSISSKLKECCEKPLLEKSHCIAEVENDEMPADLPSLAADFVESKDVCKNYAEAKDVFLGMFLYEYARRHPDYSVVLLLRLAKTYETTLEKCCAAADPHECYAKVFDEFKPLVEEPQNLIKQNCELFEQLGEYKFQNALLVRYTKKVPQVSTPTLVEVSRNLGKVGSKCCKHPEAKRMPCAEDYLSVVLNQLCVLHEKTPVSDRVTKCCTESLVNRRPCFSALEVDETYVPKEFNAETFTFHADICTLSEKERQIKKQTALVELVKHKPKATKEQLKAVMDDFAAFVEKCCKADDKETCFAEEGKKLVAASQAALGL
Method in brief: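 HSA (10 µM) in phosphate buffer pH 7.39 received ten successive additions from an 8 mM DMSO stock of test compound, with a read 240 s after each. Tryptophan excitation was at 295 nm and emission was recorded at 300–450 nm at room temperature. Data were fitted to the Stern-Volmer equation F₀/F = 1 + K_SV[Q].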

Solubility = type: physicochemical
[3] = test system: DU-145 human prostate cancer cells; experiment: Cytotoxicity by modified MTT-reduction method, 24 h; type: cell-based; conditions: DU-145 cells
Method in brief: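 DU-145 cells were grown in RPMI 1640 with 5% FCS, L-glutamine and penicillin/streptomycin, seeded at 1 ×10⁵ cells/mL and allowed to attach. […] After 24 h, proliferation was read by a modified MTT-reduction method and IC₅₀ derived.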

[4] = test system: DU-145 human prostate cancer cells; experiment: Cell death pathway; type: cell-based; conditions: 24 h
Method in brief: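 DU-145 cells in RPMI 1640 with 5% FCS, L-glutamine and penicillin/streptomycin were seeded at 1×10⁵ cells/mL and allowed to attach. Test compound (1% DMSO, diluted in water) was given for 24 h. Nuclei were stained with Hoechst (10 µg/ml) and imaged under UV. For flow cytometry, cells went into Hepes pH 7.4 annexin buffer with Annexin V conjugate (0.5 µg/ml) and 7-AAD, 37 °C, 15 min.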

Calf Thymus DNA = experiment: Interaction with CT DNA by circular dichroism; type: binding; conditions: drug/DNA ratios 0.1-1.0, 37 °C, 20 h
Method in brief: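 CT DNA (195 µM) in 5 mM Tris/HCl, 50 mM NaClO₄, pH 7.39 received test compound from fresh 5 mM stocks in DMSO-H₂O (1:99). Mixtures were kept 20 h at 37 °C in the dark. CD spectra were recorded at 25 °C over 220–320 nm, blank-corrected, smoothed with a Savitzky-Golay filter, and expressed in molar ellipticity.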

Jurkat cells = experiment: Cell death pathway; type: cell-based, human; conditions: 24 h, concentrations for IC50 values
Method in brief: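 Jurkat cells (5 ×10⁵ cells/ml) exposed to test compound for 24 h. Nuclei stained with Hoechst (10 µg/ml) and photographed under UV light. For flow cytometry, cells were held in annexin binding buffer (140 mM NaCl, 2.5 mM CaCl₂, 10 mM Hepes/NaOH, pH 7.4) with fluorescent AnnexinV (0.5 µg/ml) and 7-AAD (50ng/µl) at 37 °C for 15 min, then diluted with buffer and counted.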

[5] = test system: Jurkat sh-Bak cells (Bax/Bak-deficient Jurkat cells); experiment: Activity against apoptosis-resistant cells; type: cell-based, human; conditions: cisplatin-resistant
[6] = test system: MOLT-4 human leukemia cell line; conditions: read-out: IC50 MOLT-4; cited from earlier work
[7] = Stability in solution by 31P{1H} and 1H NMR; type: physicochemical; conditions: RT
plasmid (pBR322) DNA = experiment: Electrophoresis mobility shift assay; type: binding; conditions: 37 °C, 20 h, increasing molar ratios
Method in brief: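 pBR322 plasmid DNA (20 µg/mL) in 5 mM Tris/HCl, 50 mM NaClO₄, pH 7.39 was incubated with test compound at compound/DNA molar ratios of 0.25–4.0, 37 °C, 20 h, in the dark. Free DNA and cisplatin-DNA served as controls. Samples ran on 1% agarose in TAE for 1.5 h at 80 V, with GelRed staining for 30 min.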

SMILES	times more cytotoxic than cisplatin [1]	quenching of HSA fluorescence [2]	solubility at concentrations required for ITC (Solubility; ITC conditions, phosphate buffer)	times more cytotoxic than cisplatin [3]	cell death / growth in DU-145 cells [4]	effect on CD spectrum of CT DNA / interaction with CT DNA (Calf Thymus DNA)	cell death in Jurkat cells (Jurkat cells)	toxicity to Jurkat sh-Bak cells [5]	IC50 [6]	stable in DMSO solution (time) ([7]; DMSO)	stable in H2O (time) ([7]; H2O)	solubility in H2O (Solubility; H2O)	effect on electrophoretic mobility of pBR322 forms (plasmid (pBR322) DNA)
O=C1[N-][Au]([Cl])([Cl])[n+]2ccccc21 [Compound 5, [AuCl2(HN-C(O)-2-NC5H4)]]	seven	higher quenching	poor solubility at the required concentrations	4 times	do not induce cell death in DU-145 at 24 h	decrease in helicity (destabilizing effect); also recorded: interacts more strongly with DNA most likely by intercalation	induced cell death in Jurkat cells; also recorded: induce both necrotic and apoptotic cell death	exhibited some toxicity	3.1 µM	–	–	–	–
O=C(N=P12CN3CN(CN(C3)C1)C2)c1ccccn1 [Compound 1, TPA=N-C(O)-2-NC5H4 (N,N-IM)]	–	–	–	–	–	–	–	–	–	14 days	3 h	soluble	does not cause any shift for either form
N.N.[Cl][Pt][Cl] [Cisplatin, reference compound]	–	–	–	–	–	–	–	activity is totally dependent on the presence of functional Bax and Bak	–	–	–	–	decrease in mobility of the CCC form and an increase in mobility of the OC form
